ChEMBL document CHEMBL1122596, “Synthesis and evaluation of a novel series of N,N-dimethylisotryptamines” (J Med Chem, 1984)
Where “and” joins values, the source holds several entries; their conditions need not be identical. Equal entries are not always repeated.

Assays:
[1] = molecular target: 5-hydroxytryptamine receptor 2B (Rattus norvegicus, UniProt P30994); experiment: Displacement of [3H]5-HT binding to serotonin receptor of rat fundus membranes; details: read-out: pA2 (converted)
Rattus norvegicus [2] = species on record: Rattus norvegicus; experiment: Mean responses per minute during the extinction session.; type: functional
Method in brief: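 Male Sprague-Dawley rats trained in a two-lever operant task to discriminate racemic DOM (1.0 mg/kg) from saline, given 15 min before a VI-15s reinforcement schedule. Test compound given by injection before a 2.5-min nonreinforced extinction session. Read-outs are DOM-lever responses as percent of total responses, and responses per minute. Values are means ±SEM over the animals responding; no responding was recorded as disruption.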

Rattus norvegicus [3] = experiment: Responses made on the DOM -appropriate lever as a percent of total responses; data was collected during the 2.5 min extinction session at 12 mg/kg dose; type: functional
Method in brief: (§1)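 Male Sprague-Dawley rats trained to tell racemic DOM (1.0 mg/kg) from saline in a two-lever operant task (VI-15s schedule). Drug was given 15 min before a 2.5-min nonreinforced extinction session. The read-out was DOM-appropriate lever responses as % of total responses, with about 5 rats per dose. ED50 was taken from dose-response data by Finney's method.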

Rattus norvegicus [4] = experiment: Responses made on the DOM -appropriate lever as a percent of total responses; data was collected during the 2.5 min extinction session at 7 mg/kg dose; type: functional; method in brief: as §1
[5] = molecular target: Serotonin (5-HT) receptor; experiment: Evaluated for inhibition of specific [3H]5-HT receptor binding in rat cortex.
Method in brief: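 Rat cortex (dorsal to rhinal sulcus) from male Sprague-Dawley rats (150–200 g), pooled, homogenized in 0.05 M Tris-HCl pH 7.4, washed four times by centrifugation with a 37 °C 10-min incubation between washes. [3H]-5-HT binding done with varying test compound concentrations in 50 mM Tris pH 7.4, 10 μM pargyline, 4 mM CaCl2, 7 min at 37 °C. Filtered on glass fibre. Specific binding taken as the difference with 1 μM metergoline.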

Chain of 5-hydroxytryptamine receptor 2B (P30994 whole entry): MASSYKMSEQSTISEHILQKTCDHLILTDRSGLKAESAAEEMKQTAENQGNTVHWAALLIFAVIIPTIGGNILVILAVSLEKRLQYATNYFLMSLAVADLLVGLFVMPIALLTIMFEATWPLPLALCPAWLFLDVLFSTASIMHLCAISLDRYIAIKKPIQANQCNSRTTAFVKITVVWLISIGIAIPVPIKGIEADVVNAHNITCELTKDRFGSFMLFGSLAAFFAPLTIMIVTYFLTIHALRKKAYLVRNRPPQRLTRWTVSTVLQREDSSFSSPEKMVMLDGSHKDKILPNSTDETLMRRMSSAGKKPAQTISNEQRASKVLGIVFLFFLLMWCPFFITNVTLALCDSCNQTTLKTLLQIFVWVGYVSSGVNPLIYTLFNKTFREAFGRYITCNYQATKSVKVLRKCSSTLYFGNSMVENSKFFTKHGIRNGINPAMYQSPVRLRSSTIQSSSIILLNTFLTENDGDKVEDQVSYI

For `CCN(CCN(C)C)c1ccccc1`, which Kb [1] is on record?
Its Kb is 0.537 µM.

How did the Response rate (Rattus norvegicus [2]) turn out when `CN(C)CCn1cnc2ccccc21` was run?
Its Response rate is 12.6 and 15.2.

What about the Kb [1] of the same compound?
Its Kb is 0.138 µM.

And the DOM (Rattus norvegicus [3])?
The DOM was 0%.

What about the DOM (Rattus norvegicus [4]) of the same compound?
The DOM was 0%.

With `COc1ccc2c(CCN)c[nH]c2c1` as the compound, how does the IC50 [5] read?
Its IC50 is 0.63 µM.

`COc1cccc2[nH]cc(CCN)c12` was tested. Which IC50 [5] did it give?
The IC50 was 0.22 µM.

How did the Kb [1] turn out when `NCCC1CNc2ccccc21` (centres undefined) was run?
The Kb was 2.09 µM.

For `CN(C)CCN1CCc2ccccc21`, which Kb [1] is on record?
Its Kb is 0.269 µM.
